The source made the active and inactive calls. The calls are words filed in the database; no cut-off is given here.
How the values were obtained:
HeLa [1] = assay: Downregulation of Xiap expression in human HeLa cells at 250 to 500 nM after 24 hrs by Western blot analysis; type: functional, cell-based
Procedure, shortened: (§1)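 HeLa cells treated for 24 or 48 h, washed twice with ice-cold PBS and lysed on ice 30 min; lysates spun at 15000 ×g, 4 °C. Protein (20 μg) resolved by SDS–PAGE on 7.5–15% gels and blotted to PVDF. Specific primary antibodies for 2 h at room temperature, then peroxidase secondary for 60 min, ECL detection. Membranes stripped and reprobed for β-actin as loading control.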

HeLa [2] = assay: Induction of apoptosis in human HeLa cells assessed as appearance of cleaved caspase-8 protein at 250 to 500 nM after 24 to 48 hrs by Western blot analysis; type: functional, cell-based; procedure, shortened: as §1
Jurkat = assay: Antiproliferative activity against human Jurkat cells after 72 hrs by MTT assay; type: functional, cell-based
Procedure, shortened: (§2)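 Cells seeded at 8 × 10³ per well and incubated 18 h at 37 °C, 5% CO₂, then exposed to a range of compound concentrations for 72 h at 37 °C. Jurkat and HL-60 were grown in RPMI-1640, the others in DMEM, with penicillin, streptomycin and 10% FBS. DMSO stocks (10 mM); DMSO ≤0.25% final. Viability by MTT. […] Mean ± SE of ≥3 independent experiments.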

LoVo = assay: Antiproliferative activity against human LoVo cells after 72 hrs by MTT assay; type: functional, cell-based; procedure, shortened: as §2
A549 [3] = assay: Antiproliferative activity against human A549 cells after 72 hrs by MTT assay; type: functional, cell-based; settings: A549, 72 h
HeLa [4] = assay: Induction of apoptosis in human HeLa cells assessed as disappearance of uncleaved caspase-2 protein at 250 to 500 nM after 24 to 48 hrs by Western blot analysis; type: functional, cell-based; procedure, shortened: as §1
A549 [5] = assay: Resistance ratio of IC50 for human taxol-resistant A549-T12 cells expressing tubulin mutant gene to IC50 for human A549 cells; type: functional
HeLa [6] = assay: Induction of survivin phosphorylation at Thr34 in human HeLa cells at 250 to 500 nM after 24 to 48 hrs by Western blot analysis
CCRF-CEM [7] = assay: Resistance ratio of IC50 for human vinblastine-resistant CEM/VBL100 cells overexpressing P-glycoprotein to IC50 for human CEM cells; type: functional
HeLa [8] = assay: Induction of apoptosis in human HeLa cells assessed as caspase-3 activation at 250 to 500 nM after 24 to 48 hrs by Western blot analysis; type: functional, cell-based; procedure, shortened: as §1
HeLa [9] = assay: Induction of apoptosis in human HeLa cells assessed as increase in caspase-3-mediated PARP cleavage at 250 to 500 nM after 24 to 48 hrs by Western blot analysis; type: functional, cell-based; procedure, shortened: as §1
HeLa [10] = assay: Induction of apoptosis in human HeLa cells at 500 nM after 24 to 48 hrs by Annexin V-FITC/propidium iodide staining based biparametric cytofluorimetric analysis; type: functional, cell-based
Procedure, shortened: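 HeLa cells treated at 250 or 500 nM for 24 or 48 h, then labelled with annexin-V-FITC (phosphatidylserine) plus propidium iodide. Red and green fluorescence measured by biparametric flow cytometry. Mean ± SEM of three independent experiments.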

HeLa [11] = assay: Downregulation of Mcl-1 expression in human HeLa cells at 250 to 500 nM after 24 hrs by Western blot analysis; type: functional, cell-based; procedure, shortened: as §1
[12] = Growth inhibition of human resting PBL after 72 hrs by MTT assay; type: cell-based; settings: resting peripheral blood lymphocytes (PBL)
CCRF-CEM [13] = assay: Antiproliferative activity against human CEM cells after 72 hrs by MTT assay; type: functional, cell-based

IC50 (Jurkat): 1.7 nM
IC50 (LoVo): 31 nM
IC50 (A549 [3]): 38.6 nM
IC50 (CCRF-CEM [13]): 0.8 nM
Structure (SMILES): CCOc1ccc(-c2sc(NC)nc2-c2cc(OC)c(OC)c(OC)c2)cc1
Activity (HeLa [1]): Active
Activity (HeLa [2]): Active
Activity (HeLa [4]): Active
Ratio IC50 (A549 [5]): 0.5
Activity (HeLa [6]): Active
Ratio IC50 (CCRF-CEM [7]): 2.9
Activity (HeLa [8]): Active
Activity (HeLa [9]): Active
Activity (HeLa [10]): Active
Activity (HeLa [11]): Active
GI50 at 72 h [12]: 443 nM
